According to ChEMBL document CHEMBL1136530, “Synthesis, stereochemical assignment and biological activity of a novel series of C-4" modified aza-macrolides” (2003):
Values after ≈ are worked out from the molar mass of the structure shown.

Key:
Type in all cases: functional
Escherichia coli = assay: Minimum inhibitory concentration against Escherichia coli
Mus musculus = assay: In vivo effective dose against Pasteurella multocida infection in mouse
Procedure, shortened: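 Mice infected with P. multocida serotype 5A. Subcutaneous dosing 0.5 h post-infection at 5 to 80 mg/kg. ED50 calculated from the number of mice surviving four days after infection.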

Pasteurella multocida = assay: Minimum inhibitory concentration against Pasteurella multocida
Procedure, shortened: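 P. multocida strain 59A0067 (turkey origin), grown overnight on BHI plates; colonies in saline at OD625 0.09 (0.5 McFarland), diluted 1:100 in BHI broth. Two-fold serial dilutions in BHI microdilution, about 5×10⁵ cfu/mL final, 37 °C for 18 h. MIC is the lowest concentration with A600 ≤ 0.025.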

Row | SMILES | MIC (Escherichia coli) [µg/mL] | MIC (Pasteurella multocida) [µg/mL] | ED50 (Mus musculus) [mg/kg]
1 | CC[C@H]1OC(=O)[C@H](C)[C@@H](O[C@H]2C[C@@](C)(OC)[C@@](O)(c3ccccn3)[C@H](C)O2)[C@H](C)[C@@H](O[C@@H]2O[C@H](C)C[C@H](N(C)C)[C@H]2O)[C@](C)(O)C[C@@H](C)CN[C@H](C)[C@@H](O)[C@]1(C)O | 3.13 (≈ 3.85 µM) | 0.78 (≈ 0.961 µM) | > 40
2 | CC[C@H]1OC(=O)[C@H](C)[C@@H](O[C@H]2C[C@@](C)(OC)[C@@](O)(c3ccccc3)[C@H](C)O2)[C@H](C)[C@@H](O[C@@H]2O[C@H](C)C[C@H](N(C)C)[C@H]2O)[C@](C)(O)C[C@@H](C)CN[C@H](C)[C@@H](O)[C@]1(C)O | 12.5 (≈ 15.4 µM) | 3.13 (≈ 3.86 µM) | –
3 | C=CC[C@@]1(O)[C@H](C)O[C@@H](O[C@H]2[C@H](C)[C@@H](O[C@@H]3O[C@H](C)C[C@H](N(C)C)[C@H]3O)[C@](C)(O)C[C@@H](C)CN[C@H](C)[C@@H](O)[C@](C)(O)[C@@H](CC)OC(=O)[C@@H]2C)C[C@@]1(C)OC | 0.78 (≈ 1.01 µM) | < 0.1 | 58
4 | CC[C@H]1OC(=O)[C@H](C)[C@@H](O[C@H]2C[C@@](C)(OC)[C@@](O)(CCO)[C@H](C)O2)[C@H](C)[C@@H](O[C@@H]2O[C@H](C)C[C@H](N(C)C)[C@H]2O)[C@](C)(O)C[C@@H](C)CN[C@H](C)[C@@H](O)[C@]1(C)O | 6.25 (≈ 8.02 µM) | 0.39 (≈ 0.501 µM) | –
5 | CC[C@H]1OC(=O)[C@H](C)[C@@H](O[C@H]2C[C@@](C)(OC)[C@@](O)(c3ccco3)[C@H](C)O2)[C@H](C)[C@@H](O[C@@H]2O[C@H](C)C[C@H](N(C)C)[C@H]2O)[C@](C)(O)C[C@@H](C)CN[C@H](C)[C@@H](O)[C@]1(C)O | 1.56 (≈ 1.95 µM) | 0.2 (≈ 0.25 µM) | 72
6 | CC[C@H]1OC(=O)[C@H](C)[C@@H](O[C@H]2C[C@@](C)(OC)[C@@](O)(CCCOC)[C@H](C)O2)[C@H](C)[C@@H](O[C@@H]2O[C@H](C)C[C@H](N(C)C)[C@H]2O)[C@](C)(O)C[C@@H](C)CN(C)[C@H](C)[C@@H](O)[C@]1(C)O | 1.56 (≈ 1.9 µM) | 0.1 (≈ 0.122 µM) | > 80
7 | C#C[C@@]1(O)[C@H](C)O[C@@H](O[C@H]2[C@H](C)[C@@H](O[C@@H]3O[C@H](C)C[C@H](N(C)C)[C@H]3O)[C@](C)(O)C[C@@H](C)CN[C@H](C)[C@@H](O)[C@](C)(O)[C@@H](CC)OC(=O)[C@@H]2C)C[C@@]1(C)OC | 3.13 (≈ 4.12 µM) | < 0.1 | 24
8 | CC[C@H]1OC(=O)[C@H](C)[C@@H](O[C@H]2C[C@@](C)(OC)[C@@](O)(C#CCN(C)C)[C@H](C)O2)[C@H](C)[C@@H](O[C@@H]2O[C@H](C)C[C@H](N(C)C)[C@H]2O)[C@](C)(O)C[C@@H](C)CN[C@H](C)[C@@H](O)[C@]1(C)O | 1.56 (≈ 1.91 µM) | 0.2 (≈ 0.245 µM) | 22
9 | CCCC[C@@]1(O)[C@H](C)O[C@@H](O[C@H]2[C@H](C)[C@@H](O[C@@H]3O[C@H](C)C[C@H](N(C)C)[C@H]3O)[C@](C)(O)C[C@@H](C)CN[C@H](C)[C@@H](O)[C@](C)(O)[C@@H](CC)OC(=O)[C@@H]2C)C[C@@]1(C)OC | 12.5 (≈ 15.8 µM) | 0.78 (≈ 0.986 µM) | –
10 | CCC[C@@]1(O)[C@H](C)O[C@@H](O[C@H]2[C@H](C)[C@@H](O[C@@H]3O[C@H](C)C[C@H](N(C)C)[C@H]3O)[C@](C)(O)C[C@@H](C)CN[C@H](C)[C@@H](O)[C@](C)(O)[C@@H](CC)OC(=O)[C@@H]2C)C[C@@]1(C)OC | 1.56 (≈ 2.01 µM) | 0.2 (≈ 0.257 µM) | 81

Further compounds by falling MIC (Escherichia coli), results first:

Row | MIC (Escherichia coli) [µg/mL] | MIC (Pasteurella multocida) [µg/mL] | SMILES | ED50 (Mus musculus) [mg/kg]
11 | 0.78 (≈ 1.01 µM) | 0.1 (≈ 0.129 µM) | C#C[C@@]1(O)[C@H](C)O[C@@H](O[C@H]2[C@H](C)[C@@H](O[C@@H]3O[C@H](C)C[C@H](N(C)C)[C@H]3O)[C@](C)(O)C[C@@H](C)CN(C)[C@H](C)[C@@H](O)[C@](C)(O)[C@@H](CC)OC(=O)[C@@H]2C)C[C@@]1(C)OC | 33
12 | 0.39 (≈ 0.47 µM) | 0.05 (≈ 0.0603 µM) | CC[C@H]1OC(=O)[C@H](C)[C@@H](O[C@H]2C[C@@](C)(OC)[C@@](O)(c3nccn3C)[C@H](C)O2)[C@H](C)[C@@H](O[C@@H]2O[C@H](C)C[C@H](N(C)C)[C@H]2O)[C@](C)(O)C[C@@H](C)CN(C)[C@H](C)[C@@H](O)[C@]1(C)O | –
13 | 0.39 (≈ 0.47 µM) | 0.1 (≈ 0.12 µM) | CC[C@H]1OC(=O)[C@H](C)[C@@H](O[C@H]2C[C@@](C)(OC)[C@@](O)(C#CCN(C)C)[C@H](C)O2)[C@H](C)[C@@H](O[C@@H]2O[C@H](C)C[C@H](N(C)C)[C@H]2O)[C@](C)(O)C[C@@H](C)CN(C)[C@H](C)[C@@H](O)[C@]1(C)O | 40
14 | 0.39 (≈ 0.477 µM) | 0.05 (≈ 0.0612 µM) | CC[C@H]1OC(=O)[C@H](C)[C@@H](O[C@H]2C[C@@](C)(OC)[C@@](O)(C#CCOC)[C@H](C)O2)[C@H](C)[C@@H](O[C@@H]2O[C@H](C)C[C@H](N(C)C)[C@H]2O)[C@](C)(O)C[C@@H](C)CN(C)[C@H](C)[C@@H](O)[C@]1(C)O | 29
